# TRPC6 act = activators of mouse TRPC6 channel | HEK293-TRPC6 membrane potential dye fluorescence; hits give high values | Q61143 | hit rate 0.13% among 310,000 | B-score at 10 µM;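 active means B-score of the integrated fluorescence ratio above library mean plus 3 SD, and starting fluorescence ratio within library mean plus 5 SD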;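 further: higher score means more depolarization so channel activation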
# Target sequence (Q61143 whole entry, looked up): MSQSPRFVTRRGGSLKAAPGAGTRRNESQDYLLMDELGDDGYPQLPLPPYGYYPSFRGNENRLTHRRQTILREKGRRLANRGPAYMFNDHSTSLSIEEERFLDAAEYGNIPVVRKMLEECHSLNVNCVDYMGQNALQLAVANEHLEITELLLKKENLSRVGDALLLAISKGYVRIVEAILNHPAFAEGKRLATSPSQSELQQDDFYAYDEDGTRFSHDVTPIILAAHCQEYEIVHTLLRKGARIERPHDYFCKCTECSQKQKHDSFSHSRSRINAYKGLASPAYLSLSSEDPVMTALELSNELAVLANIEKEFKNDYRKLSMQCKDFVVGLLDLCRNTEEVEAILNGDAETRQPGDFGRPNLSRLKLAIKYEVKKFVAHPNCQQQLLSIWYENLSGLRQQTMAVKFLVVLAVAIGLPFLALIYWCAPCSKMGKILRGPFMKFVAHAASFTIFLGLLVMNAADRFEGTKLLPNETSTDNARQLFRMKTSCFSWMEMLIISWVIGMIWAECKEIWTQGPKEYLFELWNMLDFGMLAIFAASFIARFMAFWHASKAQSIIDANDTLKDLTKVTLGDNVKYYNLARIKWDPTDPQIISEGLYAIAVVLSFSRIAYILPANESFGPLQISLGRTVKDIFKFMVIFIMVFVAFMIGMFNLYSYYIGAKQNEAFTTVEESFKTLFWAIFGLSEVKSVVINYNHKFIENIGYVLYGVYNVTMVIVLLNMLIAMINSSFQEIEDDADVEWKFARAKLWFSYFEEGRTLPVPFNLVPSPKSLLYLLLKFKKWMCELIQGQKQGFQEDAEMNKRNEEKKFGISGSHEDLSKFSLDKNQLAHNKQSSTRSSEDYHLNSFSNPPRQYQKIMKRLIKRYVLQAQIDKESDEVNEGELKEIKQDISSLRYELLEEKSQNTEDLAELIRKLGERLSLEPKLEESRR
# TRPC4 inh = inhibitors of mouse TRPC4 channel; Q9QUQ5; B-score at 10 µM; hit rate 0.39% among 300,000; HEK293 TRPC4beta/mu-opioid, DAMGO-evoked Fluo4 calcium flux; hits give low values;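 active means B-score over 3 SD under the library average, no early fluorescence shift, positive overall ratio signal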
#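 Assay system: Stable TRPC4beta/mu-opioid receptor HEK293 cells | Reagent: DAMGO in two steps, submaximal then maximal | Compound dosing: Single concentration per test compound | Signal: Fluo4 Ca2+ flux fluorescence | Evaluation: Per-well B score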
# TRPC4 potent = allosterically enhances the mouse TRPC4 cation channel; B-score at 10 µM; Q9QUQ5; hit rate 0.42% among 310,000; HEK293 TRPC4beta/mu-opioid, DAMGO EC20, Fluo-4 Ca2+ flux; hits give high values;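 active means B-score of calcium response area above 5 SD of library B-scores, with initial fluorescence ratio within 5 SD of library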;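 further: B-score of integrated fluorescence ratio over time as area under calcium response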
# TRPC4 act = TRPC4 (mouse) channel activation | hit rate 0.49% among 310,000 | B-score at 10 µM | HEK293 TRPC4beta/mu-opioid, Fluo4 calcium fluorescence; hits give high values;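 active means B-score above 5 SD of library B-scores, and initial fluorescence ratio not above library mean plus 5 SD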;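 further: positive B-score marks a calcium rise read as TRPC4 activation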
#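 Material: HEK293 stable line with TRPC4beta plus mu-opioid receptor; technique: Fluo4 calcium-sensitive dye fluorescence, kinetic, 1 Hz baseline; timing: Fluo4 dye loading 45 min at room temperature, 110 s recording; controls: assay buffer as low control, maximal DAMGO as high control; read-out: integrated baseline-normalised fluorescence ratio, converted to per-well B score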
# TRPC6 inh = blocks the mouse TRPC6 cation channel | Q61143 | HEK293-TRPC6, membrane potential dye, ACh-evoked depolarization; hits give low values | B-score at 10 µM | hit rate 1.1% among 310,000 | AID 2553;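 active means B-score under library mean minus 3 SD, initial fluorescence not abnormally high, positive integrated signal ratio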;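 further: B-score derived from integrated fluorescence ratio over the kinetic read; more negative B-score means stronger inhibition of depolarization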
# TRPC4 sel inh 2 = mouse TRPC4 off-target activity of TRPC6 inhibitors, second screen; inhibition, % at 10 µM; HEK293 TRPC4/MOR, membrane potential dye fluorescence; channel activated by saturating DAMGO dose; shares compounds with TRPC6 inh; hit rate 42% among 920;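 active means compounds whose fluorescence signal differed from control wells by over 3 SD, either direction, in both duplicate plates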
# TRPC4 spec = selectivity of TRPC6 inhibitors: effect on mouse TRPC4. shares compounds with TRPC6 inh. HEK293 TRPC4/mu-opioid, membrane potential fluorescence. activity change, negative = inhibition, % at 10 µM. hit rate 61% among 920. AID 2777;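 active means rise or fall in signal beyond 3 SD of buffer-only wells in both replicate plates, either sign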;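 further: integrated kinetic ratio of fluorescence range over baseline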
# HEK293 MPD ctr 2-1 = parental HEK293 nonspecific activity of TRPC6 inhibitors, second screen. shares compounds with TRPC6 inh. parental HEK293 membrane potential dye fluorescence; maximal acetylcholine challenge after compound addition. signal change vs control, % at 10 µM. hit rate 31% among 920;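 active means membrane potential signal moving either way by over 3 SD of the maximum-effect control, in both duplicate plates, meaning non-specific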
# HEK293 MPD ctr-1 = counter-screen for TRPC6 inhibitors: effect in parental HEK293 cells; shares compounds with TRPC6 inh; parental HEK293 membrane potential dye fluorescence; membrane potential signal change, % at 10 µM; hit rate 60% among 920; AID 2780;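 active means membrane potential signal shifting up or down by more than 3 SD of buffer-only wells, on both duplicate plates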
# HEK293 MPD ctr-2 = counter-screen for TRPC6 modulators: effect in parental HEK293 cells | membrane potential dye fluorescence | hit rate 51% among 2,400 | shares compounds with TRPC6 inh | membrane potential signal change, % at 10 µM | AID 488924;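 active means membrane potential signal moves up or down beyond 5 SD from buffer-only wells, on both duplicate plates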
# HEK293 MPD ctr 2-2 = second counter-screen for TRPC6 modulators: effect in parental HEK293 cells. shares compounds with TRPC6 inh. membrane potential dye fluorescence; after compound, maximal acetylcholine stimulation. inhibition, % at 10 µM. hit rate 14% among 2,400. AID 488926;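 active means membrane potential signal drops by more than 5 SD from the mean control signal, in both duplicate plates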;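 further: plate controls were acetylcholine ECmax control wells for no effect and buffer only wells for full effect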
# TRPC4 ctr mod = selectivity of TRPC6 modulators against mouse TRPC4. shares compounds with TRPC6 inh. HEK293 TRPC4/mu-opioid, membrane potential fluorescence. percent change from control (negative = decrease, positive = increase), % at 10 µM. hit rate 69% among 2,400;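 active means membrane potential signal moved up or down beyond 5 SD of buffer control wells, in both duplicate plates, actives on both sides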;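 further: plate controls were assay buffer wells for no effect and DAMGO maximal-effect wells for full effect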
# TRPC4/MOR inh 2 = second selectivity test of TRPC6 modulators against mouse TRPC4 | inhibition, % at 10 µM | shares compounds with TRPC6 inh | HEK293 TRPC4/mu-opioid, membrane potential dye fluorescence; stimulated with maximal-effect DAMGO | hit rate 55% among 2,400;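 active means drop in membrane potential signal beyond 5 SD of the control wells in both duplicate plates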;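 further: TRPC4 counter screen for TRPC6 hits run under conditions tuned for TRPC6 not TRPC4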
# TRPC6 block conf = mouse TRPC6 inhibitor confirmation | shares compounds with TRPC6 inh | HEK293-TRPC6, membrane potential dye, ACh-evoked depolarization | inhibition, % at 10 µM | hit rate 43% among 3,300;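 active means fluorescence ratio falls more than 5 SD below the full-stimulation control mean, in both duplicate runs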;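 further: integrated fluorescence ratio of peak minus minimum over baseline after agonist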
# TRPC6 act confirm = mouse TRPC6 activator confirmation. shares compounds with TRPC6 inh. HEK293-TRPC6 membrane potential dye fluorescence, FDSS. activation, % at 10 µM. hit rate 11% among 2,800. AID 488961;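 active means ratio signal rise beyond 5 SD above unstimulated control wells' mean, seen in both duplicate runs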;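 further: plate controls were buffer EC0 wells for no effect and acetylcholine ECmax response for full effect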
# * marks the source's active call; other numbers are inactive results; i = inactive; nt = not tested or not shown. Sampled rows, rich in hits. Any-hit rate of the full collection: about 2.3%.
SMILES,TRPC6 act,TRPC4 inh,TRPC4 potent,TRPC4 act,TRPC6 inh,HEK293 MPD ctr-2,HEK293 MPD ctr 2-2,TRPC4 ctr mod,TRPC4/MOR inh 2,TRPC6 block conf,TRPC6 act confirm,others
Cc1cccc(C(=O)N=c2c(C#N)cc3c(=O)n4cccc(C)c4nc3n2Cc2ccco2)c1,i,i,i,i,-5.08*,123.5%*,i,-54.5%*,36.0%*,i,i,
CCN(CC)CCn1c2ccccc2c2cnc(N=CN(C)C)c(C#N)c21,i,i,i,i,-7.15*,nt,nt,nt,nt,i,i,TRPC4 sel inh 2=50.0%*;TRPC4 spec=-19.8%*;HEK293 MPD ctr 2-1=i;HEK293 MPD ctr-1=-165.5%*
CC[N+]1(C)CCC(=C2c3ccccc3CC(=O)c3sccc32)CC1 (stereo unspecified),i,i,i,i,-13.7*,nt,nt,nt,nt,79.8%*,i,TRPC4 sel inh 2=i;TRPC4 spec=i;HEK293 MPD ctr 2-1=43.0%*;HEK293 MPD ctr-1=i
COc1ccc(-c2cc(N3CCCC3)n3ncnc3n2)cc1,i,i,i,i,-6.52*,134.5%*,i,26.0%*,i,i,nt,
CCOC(=O)c1ccc2c(c1)nc(-c1ccccn1)n2CC,i,i,i,i,-5.54*,i,i,i,i,i,i,
CNCC(O)Cn1c2c(c3ccccc31)CCCC2 (stereo unspecified),i,i,i,i,i,nt,nt,nt,nt,nt,nt,
O=C(NCCCSc1ccccc1)c1cc(Cl)ccc1O,i,i,i,i,i,nt,nt,nt,nt,nt,nt,
COC(=O)Cn1cnc2c(cnn2-c2ccc(C)cc2)c1=O,i,i,i,i,i,nt,nt,nt,nt,nt,nt,
Cc1ccc(N(CN2CCCC2=O)C(=O)c2ccc(OC(C)C)cc2)cc1,i,i,i,i,i,nt,nt,nt,nt,nt,nt,
CCOc1ccc(-c2nnc(-c3ccccc3)n2-c2ccccc2)cc1,i,i,i,i,i,nt,nt,nt,nt,nt,nt,
Oc1ccccc1Oc1ncc(Br)c(N2CCOCC2)n1,i,i,i,i,-7.21*,nt,nt,nt,nt,i,i,TRPC4 sel inh 2=i;TRPC4 spec=i;HEK293 MPD ctr 2-1=i;HEK293 MPD ctr-1=i
c1ccc(-c2nc(NCCCN3CCOCC3)c3ccccc3n2)cc1,i,i,i,i,-11.3*,-168.0%*,i,-36.0%*,68.0%*,57.5%*,i,
COC(=O)c1ccccc1OCC(=O)NC1CCCCC1,i,i,i,i,-5.29*,i,i,8.0%*,i,i,nt,
Cc1sc2nc(SCC(=O)N(CCO)CCO)n(C3CCCCC3)c(=O)c2c1C,i,i,i,i,i,nt,nt,nt,nt,nt,nt,

# Screening data (PubChem BioAssay)
